Measured values reported in ChEMBL document CHEMBL2046365, “Total synthesis and antifungal activity of (2S,3R)-2-aminododecan-3-ol” (2012).
Values after ≈ are worked out from the molar mass of the structure shown.

Assays:
Format in all cases: functional
Candida albicans [1] = experiment: Antifungal activity against Candida albicans MTCC 7315 after 24 hrs by well diffusion method
Method in brief: (§1)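 Well diffusion on Mueller-Hinton agar plates, each surface-seeded with 0.1 mL of an MTCC Candida reference strain suspension at 1.5 × 10⁸ cfu/mL (0.5 McFarland). Compound added to 6.0 mm cork-bored wells at 300–1.4 per well; methanol well as negative control. Plates incubated 24 h at 30 °C. MIC taken as the lowest concentration giving an inhibition zone. Duplicates, mean reported.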

Nakaseomyces glabratus [2] = experiment: Antifungal activity against Candida glabrata MTCC 3019 after 24 hrs by well diffusion method; method in brief: as §1
[Candida] aaseri = Antifungal activity against Candida aaseri MTCC 1962 after 24 hrs by well diffusion method; method in brief: as §1
Candida albicans [3] = experiment: Antifungal activity against Candida albicans MTCC 854 after 24 hrs by well diffusion method; method in brief: as §1
Candida albicans [4] = experiment: Antifungal activity against Candida albicans MTCC 3958 after 24 hrs by well diffusion method; method in brief: as §1
Candida albicans [5] = experiment: Antifungal activity against Candida albicans MTCC 183 after 24 hrs by well diffusion method; method in brief: as §1
Candida parapsilosis = experiment: Antifungal activity against Candida parapsilosis MTCC 1744 after 24 hrs by well diffusion method; method in brief: as §1
Candida albicans [6] = experiment: Antifungal activity against Candida albicans; method in brief: as §1
Nakaseomyces glabratus [7] = experiment: Antifungal activity against Candida glabrata; method in brief: as §1
[8] = Yamadazyma aaseri, MTCC 1962, 24 h
[9] = Lodderomyces parapsilosis, MTCC 1744, 24 h

Compound: C[C@@H]1[C@H](O)[C@@H](C)/C=C/C=C/C=C/C=C/C=C/C=C/C=C/[C@H](O[C@@H]2O[C@H](C)[C@@H](O)[C@H](N)[C@@H]2O)C[C@@H]2O[C@](O)(C[C@@H](O)C[C@@H](O)[C@H](O)CC[C@@H](O)C[C@@H](O)CC(=O)O[C@H]1C)C[C@H](O)[C@H]2C(=O)O [AMPHOTERICIN B]
- MIC (Candida albicans [1]; MTCC 7315, 24 h): 300 µg/mL (≈ 325 µM)
- MIC (Nakaseomyces glabratus [2]; MTCC 3019, 24 h): 300 µg/mL (≈ 325 µM)
- MIC ([Candida] aaseri; [8]): 300 µg/mL (≈ 325 µM)
- MIC (Candida albicans [3]; MTCC 854, 24 h): 300 µg/mL (≈ 325 µM)
- MIC (Candida albicans [4]; MTCC 3958, 24 h): 300 µg/mL (≈ 325 µM)
- MIC (Candida albicans [5]; MTCC 183, 24 h): 300 µg/mL (≈ 325 µM)
- MIC (Candida parapsilosis; [9]): 300 µg/mL (≈ 325 µM)

Compound: OC(Cn1cncn1)(Cn1cncn1)c1ccc(F)cc1F [FLUCONAZOLE]
- MIC (Candida albicans [1]; MTCC 7315, 24 h): 37.5 µg/mL (≈ 122 µM)
- MIC (Nakaseomyces glabratus [2]; MTCC 3019, 24 h): 75 µg/mL (≈ 245 µM)
- MIC ([Candida] aaseri; [8]): 75 µg/mL (≈ 245 µM)
- MIC (Candida albicans [3]; MTCC 854, 24 h): 37.5 µg/mL (≈ 122 µM)
- MIC (Candida albicans [4]; MTCC 3958, 24 h): 75 µg/mL (≈ 245 µM)
- MIC (Candida albicans [5]; MTCC 183, 24 h): 37.5 µg/mL (≈ 122 µM)
- MIC (Candida parapsilosis; [9]): 18.8 µg/mL (≈ 61.4 µM)

Compound: CCCCCCCCC[C@@H](O)[C@H](C)N
- MIC (Candida albicans [1]; MTCC 7315, 24 h): 9.9 µg/mL (≈ 49.2 µM)
- MIC (Candida albicans [6]): 0.7 µg/mL (≈ 3.48 µM)
- MIC (Nakaseomyces glabratus [2]; MTCC 3019, 24 h): 9.9 µg/mL (≈ 49.2 µM)
- MIC ([Candida] aaseri; [8]): 9.9 µg/mL (≈ 49.2 µM)
- MIC (Candida albicans [3]; MTCC 854, 24 h): 37.5 µg/mL (≈ 186 µM)
- MIC (Candida albicans [4]; MTCC 3958, 24 h): 19.8 µg/mL (≈ 98.3 µM)
- MIC (Nakaseomyces glabratus [7]): 30 µg/mL (≈ 149 µM)
- MIC (Candida albicans [5]; MTCC 183, 24 h): 9.9 µg/mL (≈ 49.2 µM)
- MIC (Candida parapsilosis; [9]): 4.9 µg/mL (≈ 24.3 µM)

Compound: NYSTATIN
- MIC (Candida albicans [1]): 150 µg/mL
- MIC (Nakaseomyces glabratus [2]): 150 µg/mL
- MIC ([Candida] aaseri): 150 µg/mL
- MIC (Candida albicans [3]): 150 µg/mL
- MIC (Candida albicans [4]): 150 µg/mL
- MIC (Candida albicans [5]): 150 µg/mL
- MIC (Candida parapsilosis): 150 µg/mL

Compound: Clc1ccc(COC(Cn2ccnc2)c2ccc(Cl)cc2Cl)c(Cl)c1 (configuration not stated) [MICONAZOLE]
- MIC (Candida albicans [1]; MTCC 7315, 24 h): 9.9 µg/mL (≈ 23.8 µM)
- MIC (Nakaseomyces glabratus [2]; MTCC 3019, 24 h): 9.9 µg/mL (≈ 23.8 µM)
- MIC ([Candida] aaseri; [8]): 9.9 µg/mL (≈ 23.8 µM)
- MIC (Candida albicans [3]; MTCC 854, 24 h): 9.9 µg/mL (≈ 23.8 µM)
- MIC (Candida albicans [4]; MTCC 3958, 24 h): 9.9 µg/mL (≈ 23.8 µM)
- MIC (Candida albicans [5]; MTCC 183, 24 h): 9.9 µg/mL (≈ 23.8 µM)
- MIC (Candida parapsilosis; [9]): 9.9 µg/mL (≈ 23.8 µM)
